Converted amounts (≈) assume the structure as drawn.
Legend:
[1] = system: Mycobacterium tuberculosis; assay: Antimycobacterial activity against Mycobacterium tuberculosis H37Rv by twofold dilution method; format: functional, organism-based
Outline: (§1)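 M. tuberculosis H37Rv (ATCC 27294) grown in BACTEC 12B medium, tested by Microplate Alamar Blue Assay across 10 twofold dilutions from 100 to 0.19 µg/mL. IC90 and IC50 taken from dose–response curve fitting.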

Vero = assay: Cytotoxicity against african green monkey Vero cells after 72 hrs by MTT assay; format: cell-based; conditions: Chlorocebus sabaeus
Outline: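 VERO cell cytotoxicity screen: cells exposed to compound for 72 h, viability read by MTT (CellTiter 96 non-radioactive proliferation reagent); EC50 obtained by curve fitting of the dose–response.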

[2] = Solubility in DMSO-d6/D2O solution; format: physicochemical
[3] = Solubility in CD3OD solution; format: physicochemical
[4] = system: Mycobacterium tuberculosis; assay: Antimycobacterial activity against Mycobacterium tuberculosis H37Rv at 6.25 ug/mL by twofold dilution method; format: functional
[5] = Chemical stability in DMSO-d6/D2O solution assessed as cyclization after 25 days; format: physicochemical; conditions: for Stability: 600 h
[6] = Chemical stability in DMSO-d6 solution assessed as cyclization after 25 days; format: physicochemical; conditions: 600 h
[7] = Chemical stability in CD3OD solution assessed as cyclization after 25 days; format: physicochemical; conditions: read-out: Activity
[8] = system: Mycobacterium tuberculosis; assay: Antimycobacterial activity against Mycobacterium tuberculosis; format: functional, organism-based; outline: as §1

Structure (SMILES)	IC50 [1] [µg/mL]	IC90 [1] [µg/mL]	other results
COc1ccc(CN(C)c2ncnc(-c3ccco3)c2NC=O)cc1	> 100	> 100	
COc1ccc(CNc2cc(-c3ccco3)nc(Cl)n2)cc1	> 100	> 100	
COc1ccc(CN(C)c2cc(-c3ccco3)nc(Cl)n2)cc1	1.4 (≈ 4.25 µM)	3 (≈ 9.1 µM)	IC50 (Vero): 22 µg/mL (≈ 66.7 µM)
COc1ccc(COc2cc(-c3ccco3)nc(Cl)n2)cc1	> 100	> 100	
COc1ccc(COc2cc(-c3ccco3)ncn2)cc1	> 100	> 100	
COc1ccc(CN(C)c2cc(-c3ccco3)ncn2)cc1	5.5 (≈ 18.6 µM)	7.1 (≈ 24 µM)	solubility [2]: Insoluble; solubility [3]: Insoluble
CNc1c(NCc2ccc(OC)cc2)ncnc1-c1ccco1	9 (≈ 29 µM)	15 (≈ 48.3 µM)	
CCNc1c(NCc2ccc(OC)cc2)ncnc1-c1ccco1	36 (≈ 111 µM)	46 (≈ 142 µM)	
COc1ccc(Cn2cnc(-c3cncnc3-c3ccco3)c2)cc1	62 (≈ 187 µM)	82 (≈ 247 µM)	
COc1ccc(Cn2cncc2-c2cc(-c3ccco3)ncn2)cc1	9.8 (≈ 29.5 µM)	14 (≈ 42.1 µM)	
COc1ccc(CN(C)c2ncnc(-c3ccco3)c2[N+](=O)[O-])cc1	5.7 (≈ 16.7 µM)	13 (≈ 38.2 µM)	
COc1ccc(COc2ncnc(-c3ccco3)c2[N+](=O)[O-])cc1	> 50	> 50	
COc1ccc(CNc2cc(-c3ccco3)ncn2)cc1			inhibition at 6.25 µg/mL [4]: 0%
NCC[C@H](O)C(=O)N[C@@H]1C[C@H](N)[C@@H](O[C@H]2O[C@H](CN)[C@@H](O)[C@H](O)[C@H]2O)[C@H](O)[C@H]1O[C@H]1O[C@H](CO)[C@@H](O)[C@H](N)[C@H]1O.O=S(=O)(O)O	0.07	0.13	
COc1ccc(CNc2nc(F)nc(-c3ccco3)c2NC=O)cc1	< 0.2	< 0.2	IC50 (Vero): > 40 µg/mL; Stability [5]: Stable; Stability [6]: Stable
COc1ccc(CNc2nc(Cl)nc(-c3ccco3)c2NC=O)cc1	< 0.2	0.2 (≈ 0.557 µM)	IC50 (Vero): > 40 µg/mL; degraded at 600 h [7]: 12%; Stability [5]: Stable; Stability [6]: Stable

Structure (SMILES)	IC50 [1] [µg/mL]	IC90 [1] [µg/mL]	other results
COc1ccc(CNc2nc(C)nc(-c3ccco3)c2NC=O)cc1	< 0.2	0.33 (≈ 0.975 µM)	IC50 (Vero): > 40 µg/mL; degraded at 600 h [7]: 90%; degraded at 600 h ([5]; DMSO-d6/D2O solution, read-out: Activity): 40%; Stability [6]: Stable
COc1ccc(CNc2ncnc(-c3ccco3)c2N)cc1			inhibition at 6.25 µg/mL [4]: 0%
COc1ccc(CNc2ncnc(-c3ccco3)c2NC=O)cc1	0.22 (≈ 0.678 µM)	0.56 (≈ 1.73 µM)	IC50 (Vero): > 40 µg/mL; degraded at 600 h [7]: 90%; Stability [6]: Stable
CCc1nc(NCc2ccc(OC)cc2)c(NC=O)c(-c2ccco2)n1	0.26 (≈ 0.738 µM)	0.53 (≈ 1.5 µM)	IC50 (Vero): > 40 µg/mL; degraded at 600 h [7]: 90%; Stability [6]: Stable
COc1ccc(CN(C=O)c2c(-c3ccco3)nc[nH]c2=O)cc1	68 (≈ 209 µM)	92 (≈ 283 µM)	
COc1ccc(CN(C)c2ncnc(-c3ccco3)c2N)cc1	9.4 (≈ 30.3 µM)	17 (≈ 54.8 µM)	
COc1ccc(CNc2nc(OC)nc(-c3ccco3)c2NC=O)cc1	0.53 (≈ 1.5 µM)	1.5 (≈ 4.23 µM)	IC50 (Vero): > 40 µg/mL; degraded at 600 h [7]: 12%; Stability [5]: Stable; Stability [6]: Stable
COc1ccc(CNc2nc(N(C)C)nc(-c3ccco3)c2NC=O)cc1	11 (≈ 29.9 µM)	26 (≈ 70.8 µM)	degraded at 600 h [7]: 12%; Stability [5]: Stable; Stability [6]: Stable
COc1ccc(CNc2ncnc(-c3ccco3)c2[N+](=O)[O-])cc1	13 (≈ 39.8 µM)	21 (≈ 64.4 µM)	
COc1ccc(COc2ncnc(-c3ccco3)c2N)cc1	> 100	> 100	
COc1ccc(CNc2ncnc(-c3ccco3)c2N(C)C)cc1	17 (≈ 52.4 µM)	> 100	
COc1ccc(CNc2nc([N+](=O)[O-])nc(-c3ccco3)c2NC=O)cc1	0.59 (≈ 1.6 µM)	1.1 (≈ 2.98 µM)	IC50 (Vero): > 40 µg/mL
COc1ccc(COc2ncnc(-c3ccco3)c2NC=O)cc1	> 100	> 100	
COc1ccc(Cn2cnc3c(-c4ccco4)ncnc32)cc1			IC50 [8]: < 0.2 µg/mL
COc1ccc(Cn2cnc3c(-c4ccco4)nc(Cl)nc32)cc1			IC90 [8]: 0.82 µg/mL (≈ 2.41 µM)

Source: ChEMBL document CHEMBL1165967, “Synthesis and biological evaluation of pyrimidine analogs of antimycobacterial purines” (Bioorg Med Chem, 2010)
